According to ChEMBL document CHEMBL1240507, “Peptidic HIV integrase inhibitors derived from HIV gene products: structure-activity relationship studies” (Bioorg Med Chem, 2010):
The source made the active and inactive calls. No cut-off for these calls is given here.

Key:
[1] = tested on: Human immunodeficiency virus 1; assay: Antiviral activity against HIV1 HXB2 infected in human MT4 cells assessed as protection against virus-induced cell death after 6 to 7 days by luciferase assay; assay type: functional, organism-based
Method in brief: (§1)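 MT-4 luciferase reporter cells (1×10^3 cells) were infected with HIV-1 HXB2 in the presence of peptides at various concentrations. At 6–7 days post-infection, cells were lysed and luciferase activity was read by chemiluminescence.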

MT4 [2] = assay: Cytotoxicity against human MT4 cells at 10 uM after 6 to 7 days; assay type: cell-based; conditions: mt4, 10 µM
[3] = tested on: Human immunodeficiency virus 1; assay: Antiviral activity against HIV1 HXB2 infected in human MT4 cells assessed as protection against virus-induced cell death at 10 uM after 6 to 7 days by luciferase assay; assay type: functional, organism-based; method in brief: as §1
MT4 [4] = assay: Cytotoxicity against human MT4 cells at >5 uM after 6 to 7 days; assay type: cell-based
[5] = tested on: Human immunodeficiency virus 1; assay: Antiviral activity against HIV1 HXB2 infected in human MT4 cells assessed as protection against virus-induced cell death at 2.5 to 5 uM after 6 to 7 days by luciferase assay; assay type: functional, organism-based; method in brief: as §1
[6] = target: T1, Human immunodeficiency virus type 1 integrase (Human immunodeficiency virus 1, UniProt Q7ZJM1); assay: Inhibition of HIV1 integrase 3'-processing activity expressed in Escherichia coli after 60 mins
Method in brief: (§2)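 Recombinant IN was expressed in and purified from E. coli, with 10% glycerol in all buffers. Reactions contained 400 nM IN, 20 nM 5'-end [³²P]-labeled oligonucleotide substrate and inhibitor at varied concentrations, with 10% DMSO alone as control. Reactions were stopped with EDTA/formamide loading dye. IC50 came from a logistic nonlinear fit.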

[7] = target: T1, Human immunodeficiency virus type 1 integrase; assay: Inhibition of HIV1 integrase strand transfer activity expressed in Escherichia coli after 60 mins; method in brief: as §2
[8] = tested on: Human immunodeficiency virus 1; assay: Antiviral activity against HIV1 HXB2 infected in human MT4 cells assessed as protection against virus-induced cell death at 1.25 uM after 6 to 7 days by luciferase assay; assay type: functional, organism-based; method in brief: as §1
[9] = tested on: Human immunodeficiency virus 1; assay: Antiviral activity against HIV1 HXB2 infected in human MT4 cells assessed as protection against virus-induced cell death at 5 uM after 6 to 7 days by luciferase assay; assay type: functional, organism-based
Method in brief: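 MT-4 luciferase reporter cells (1×10^3 per well) infected with HIV-1 HXB2 while exposed to a range of peptide concentrations. After 6–7 days post-infection, cells were lysed, luciferase activity was measured with a Steady-Glo kit, and chemiluminescence was read on a luminometer.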

T1 sequence (Q7ZJM1 whole entry): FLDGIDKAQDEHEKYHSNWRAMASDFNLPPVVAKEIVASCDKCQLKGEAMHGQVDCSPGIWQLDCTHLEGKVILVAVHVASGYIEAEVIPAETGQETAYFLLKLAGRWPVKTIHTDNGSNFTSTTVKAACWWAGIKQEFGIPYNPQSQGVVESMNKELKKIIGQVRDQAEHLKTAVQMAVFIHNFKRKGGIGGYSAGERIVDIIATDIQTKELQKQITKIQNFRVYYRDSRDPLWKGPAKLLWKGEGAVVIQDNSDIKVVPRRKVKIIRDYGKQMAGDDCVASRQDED

Ac-LAQLLFIHFRIGRRRRRRRR-NH2 was tested, and the Activity [1] was “Dose-dependent effect” and the Activity (MT4 [2]) was “Toxic”.
Ac-EAIIRILQELLFKHFRIGRRRRRRRR-NH2 was tested, and the Activity [3] was “inactive”.
Ac-EAEIRIKQQLLFIHFRIGRRRRRRRR-NH2 was tested, and the Activity [3] was “Active”.
Ac-LQQLLFIAFRIGRRRRRRRR-NH2 was tested, and the Activity [1] was “Dose-dependent effect” and the Activity (MT4 [4]) was “Toxic”.
In the case of `CC[C@H](C)[C@H](NC(=O)[C@H](C)NC(=O)[C@H](CCC(=O)O)NC(C)=O)C(=O)N[C@H](C(=O)N[C@@H](CCCNC(=N)N)C(=O)N[C@H](C(=O)N[C@@H](CC(C)C)C(=O)N[C@@H](CCC(N)=O)C(=O)N[C@@H](CCC(N)=O)C(=O)N[C@@H](CC(C)C)C(=O)N[C@@H](CC(C)C)C(=O)N[C@@H](Cc1ccccc1)C(=O)N[C@H](C(=O)N[C@@H](CCC(=O)O)C(=O)N[C@@H](Cc1ccccc1)C(=O)N[C@@H](CCCNC(=N)N)C(=O)N[C@H](C(=O)N[C@@H](CCCCN)C(=O)N[C@@H](CCCNC(=N)N)C(=O)N[C@@H](CCCNC(=N)N)C(=O)N[C@@H](CCCNC(=N)N)C(=O)N[C@@H](CCCNC(=N)N)C(=O)N[C@@H](CCCNC(=N)N)C(=O)N[C@@H](CCCNC(=N)N)C(=O)N[C@@H](CCCNC(=N)N)C(=O)N[C@@H](CCCNC(=N)N)C(N)=O)[C@@H](C)CC)[C@@H](C)CC)[C@@H](C)CC)[C@@H](C)CC`, the Activity [5] is reported as “Active”.
Ac-LQQLLFIHFRIARRRRRRRR-NH2 was tested, and the IC50 [6] was 90 nM and the Activity [1] was “Dose-dependent effect”.
In the case of Ac-EEIIRKLQQLLFIEFRIKRRRRRRRR-NH2, the Activity [3] is reported as “inactive”.
In the case of Ac-AQQLLFIHFRIGRRRRRRRR-NH2, the Activity [1] is reported as “Dose-dependent effect”.
In the case of `CC[C@H](C)[C@H](NC(=O)[C@H](C)NC(=O)[C@H](CCC(=O)O)NC(C)=O)C(=O)N[C@H](C(=O)N[C@@H](CCCNC(=N)N)C(=O)N[C@H](C(=O)N[C@@H](CC(C)C)C(=O)N[C@@H](CCC(N)=O)C(=O)N[C@@H](CCC(N)=O)C(=O)N[C@@H](CC(C)C)C(=O)N[C@@H](CC(C)C)C(=O)N[C@@H](Cc1ccccc1)C(=O)N[C@H](C(=O)N[C@@H](Cc1cnc[nH]1)C(=O)N[C@@H](Cc1ccccc1)C(=O)N[C@@H](CCCNC(=N)N)C(=O)N[C@H](C(=O)NCC(=O)N[C@@H](CCCNC(=N)N)C(=O)N[C@@H](CCCNC(=N)N)C(=O)N[C@@H](CCCNC(=N)N)C(=O)N[C@@H](CCCNC(=N)N)C(=O)N[C@@H](CCCNC(=N)N)C(=O)N[C@@H](CCCNC(=N)N)C(=O)N[C@@H](CCCNC(=N)N)C(=O)N[C@@H](CCCNC(=N)N)C(N)=O)[C@@H](C)CC)[C@@H](C)CC)[C@@H](C)CC)[C@@H](C)CC`, the IC50 [6] is reported as 90 nM, the IC50 [7] is reported as 40 nM and the Activity [8] is reported as “Active”. For the same compound, the Activity [3] was “inactive”.
For Ac-EAIERILKQLLFIHFRIGRRRRRRRR-NH2, the Activity [5] was “Active”.
Ac-LQQLAFIHFRIGRRRRRRRR-NH2 was tested, and the Activity [1] was “Dose-dependent effect” and the Activity (MT4 [2]) was “Toxic”.
In the case of Ac-LQQLLFIHFRAGRRRRRRRR-NH2, the Activity [1] is reported as “Dose-dependent effect”.
With Ac-LQQALFIHFRIGRRRRRRRR-NH2 the Activity [1] was “Dose-dependent effect” and the Activity (MT4 [2]) was “Toxic”.
Ac-EAIIRILQQLEFIHKRIGRRRRRRRR-NH2 was tested, and the Activity [5] was “Active”.
For Ac-LQQLLFIHARIGRRRRRRRR-NH2, the Activity [1] was “Dose-dependent effect” and the Activity (MT4 [2]) was “Toxic”.
`CC[C@H](C)[C@H](NC(=O)[C@H](CCCNC(=N)N)NC(=O)[C@H](Cc1ccccc1)NC(=O)[C@H](Cc1cnc[nH]1)NC(=O)[C@@H](NC(=O)[C@H](Cc1ccccc1)NC(=O)[C@H](CC(C)C)NC(=O)[C@H](CC(C)C)NC(=O)[C@H](CCC(N)=O)NC(=O)[C@H](CCC(N)=O)NC(=O)[C@H](CC(C)C)NC(=O)[C@H](CCCCN)NC(=O)[C@H](CCCNC(=N)N)NC(=O)[C@@H](NC(=O)[C@@H](NC(=O)[C@H](CCC(=O)O)NC(=O)[C@H](CCC(=O)O)NC(C)=O)[C@@H](C)CC)[C@@H](C)CC)[C@@H](C)CC)C(=O)NCC(=O)N[C@@H](CCCNC(=N)N)C(=O)N[C@@H](CCCNC(=N)N)C(=O)N[C@@H](CCCNC(=N)N)C(=O)N[C@@H](CCCNC(=N)N)C(=O)N[C@@H](CCCNC(=N)N)C(=O)N[C@@H](CCCNC(=N)N)C(=O)N[C@@H](CCCNC(=N)N)C(=O)N[C@@H](CCCNC(=N)N)C(N)=O` was tested, and the Activity [3] was “inactive”.
For `CC[C@H](C)[C@H](NC(=O)[C@H](CCCNC(=N)N)NC(=O)[C@H](Cc1ccccc1)NC(=O)[C@H](Cc1cnc[nH]1)NC(=O)[C@@H](NC(=O)[C@H](Cc1ccccc1)NC(=O)[C@H](CC(C)C)NC(=O)[C@H](CC(C)C)NC(=O)[C@H](CCC(N)=O)NC(=O)[C@H](CCC(N)=O)NC(=O)[C@H](CC(C)C)NC(C)=O)[C@@H](C)CC)C(=O)NCC(=O)N[C@@H](CCCNC(=N)N)C(=O)N[C@@H](CCCNC(=N)N)C(=O)N[C@@H](CCCNC(=N)N)C(=O)N[C@@H](CCCNC(=N)N)C(=O)N[C@@H](CCCNC(=N)N)C(=O)N[C@@H](CCCNC(=N)N)C(=O)N[C@@H](CCCNC(=N)N)C(=O)N[C@@H](CCCNC(=N)N)C(N)=O`, the IC50 [6] was 130 nM, the IC50 [7] was 60 nM and the Activity (MT4 [2]) was “Toxic”.
With Ac-LQQLLAIHFRIGRRRRRRRR-NH2 the Activity [1] was “Dose-dependent effect”, the Activity (MT4 [2]) was “Toxic” and the Activity [9] was “inactive”.
Ac-LQALLFIHFRIGRRRRRRRR-NH2 was tested, and the Activity [1] was “Dose-dependent effect” and the Activity (MT4 [2]) was “Toxic”.
Ac-LQQLLFIHFAIGRRRRRRRR-NH2 was tested, and the Activity [1] was “Dose-dependent effect” and the Activity (MT4 [2]) was “Toxic”.
Ac-LQQLLFAHFRIGRRRRRRRR-NH2 was tested, and the Activity [1] was “Dose-dependent effect”, the Activity (MT4 [4]) was “Toxic” and the Activity [9] was “inactive”.
